Measured values: ChEMBL document CHEMBL1123240 (J Med Chem, 1986)

What was measured:
[1] = Ratio of IC50 of Medial perforant path(MPP) to IC50 of Lateral perforant path(LPP); type: functional
Procedure, shortened: (§1)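 Ratio of IC50 values. For line 8, LPP IC50 from slice recording over [3H]APB binding IC50. Each IC50 is a weighted mean of IC50s calculated for each experimental point, or for steep agonist-like curves is read directly from the log concentration–response curve.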

Rattus norvegicus [2] = species: Rattus norvegicus; assay: Compound was evaluated for its ability to displace [3H]APB from rat brain synaptic plasma membrane preparations
Rattus norvegicus [3] = species: Rattus norvegicus; assay: Compound was tested for inhibition of hippocampal excitatory neurotransmission in schaffer collateral -CA1 pyramidal cells; type: functional
Procedure, shortened: (§2)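 Transverse hippocampal slices, 450 μm, from 30–90-day-old male Holtzman rats. Held at 30 °C, submerged in stirred medium (10 mM glucose, 124 mM NaCl, 3.3 mM KCl, 2.4 mM MgSO4, 2.5 mM CaCl2, 1.2 mM KH2PO4, 26 mM NaHCO3; 95:5 O2/CO2, pH 7.4). Evoked synaptic field potentials recorded extracellularly; CA1 electrodes in stratum radiatum. Drug started at threshold and doubled every 4 min. IC50 from fraction of uninhibited response versus log concentration.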

Rattus norvegicus [4] = species: Rattus norvegicus; assay: Compound was tested for inhibition of Medial perforant path(MPP) neurotransmission in hippocampus; type: functional
Rattus norvegicus [5] = species: Rattus norvegicus; assay: Compound was tested for inhibition of Lateral perforant path(LPP) neurotransmission in hippocampus; type: functional; procedure, shortened: as §2
[6] = Ratio of IC50 of Lateral perforant path(LPP) to IC50 of [3H]- binding; type: tissue-based; procedure, shortened: as §1
Rattus norvegicus [7] = species: Rattus norvegicus; assay: Hill coefficient value of compound was evaluated for [3H]-APB binding to rat brain synaptic plasma
Procedure, shortened: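 Rat forebrain synaptic plasma membranes (Holtzman rats, 30–90 days; sucrose gradient, 1.0–1.3 M interface; 3–5 mg protein/mL stock). Membranes ≤200 μg/mL preincubated 5 min at 33 °C, then 1 h at 33 °C. Final: 50 mM HEPES pH 7.4, 10 mM CaCl2, 100 nM DL-[3H]APB, displacer up to 1 mM. Separation by centrifugation, scintillation counting. Nonspecific binding with 1 mM unlabeled ligand. Triplicates on ≥3 membrane preparations.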

Rattus norvegicus [8] = species: Rattus norvegicus; assay: Compound was tested for inhibition of Medial perforant path(MPP) neurotransmission in hippocampus.; type: functional
Rattus norvegicus [9] = species: Rattus norvegicus; assay: Compound was tested for inhibition of hippocampal excitatory neurotransmission in schaffer collateral -CA1 pyramidal cells.; type: functional; procedure, shortened: as §2

Structure (SMILES) | Ratio [1] | IC50 (Rattus norvegicus [2]) | IC50 (Rattus norvegicus [3]) | IC50 (Rattus norvegicus [4]) | IC50 (Rattus norvegicus [5]) | Ratio [6] | nH (Rattus norvegicus [7]) | IC50 (Rattus norvegicus [8]) | IC50 (Rattus norvegicus [9])
N[C@@]1(C(=O)O)CCC[C@@H](P(=O)(O)O)C1 | 1.7 | 750 µM | 9600 µM | 10000 µM | 5800 µM | 7.7 | – | – | –
N[C@@]1(C(=O)O)CC[C@@H](P(=O)(O)O)C1 | – | 80 µM | > 10000 µM | 1850 µM | 130 µM | – | 1 | – | –
N[C@@]1(C(=O)O)CC[C@H](P(=O)(O)O)C1 | 2.5 | 4.7 µM | 3800 µM | 2400 µM | 960 µM | – | 1 | – | –
N[C@@H](CCP(=O)(O)O)C(=O)O | 18 | 1.5 µM | – | – | 2.5 µM | – | 0.8 | 45 µM | 2500 µM
N[C@@]1(C(=O)O)CCC[C@H](P(=O)(O)O)C1 | 2.4 | 840 µM | 8100 µM | 7300 µM | 3100 µM | 3.7 | – | – | –
